Assay outcomes as filed in PubChem.
mABHD4 FP: ABHD4 inhibitors, primary screen, biochemical, fluorescence polarization, mouse | 370,000 compounds, 0.54% hits | AID 720543, 2013 | purified mABHD4, FP-Rh probe fluorescence polarization | inhibition, % at 8.92 µM | (Lyso)-N-acylphosphatidylethanolamine lipase (Mus musculus), Q8VD66;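 active = inhibition exceeding the mean over every tested compound plus 3 SD, cut at about 30% in these data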;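 note: 0% = plate median of compound wells and 100% = S159A mutant with DMSO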
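Assay system: mABHD4 protein; medium: HEPES pH 7.0, NaCl, Pluronic buffer; dosing: 8.92 µM, single dose; schedule: 45 min + 60 min at 25 °C; signal: FP readout, ex 525 nm / em 598 nm; read-out: normalized percent inhibition of probe labeling; repeats: single replicate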
PAD4 inh: human PAD4 inhibitors, primary screen, biochemical, fluorescence polarization, 1536-well format; recombinant PAD4, RCA probe fluorescence polarization; inhibition, % at 6.36 µM; 330,000 compounds, 0.41% hits; AID 485272, 2010;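 active = percent inhibition above a cutoff equal to the mean of all tested compounds plus 3 SD, cut at about 15% in these data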;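 note: 0% = PAD4 with RCA probe and DMSO and 100% = probe without PAD4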
SIAE primary: human SIAE inhibitors, primary screen, biochemical, fluorescence polarization, FP-Rh probe, 1536-well HTS | SIAE FP-Rh probe binding | Sialate O-acetylesterase (Homo sapiens), Q9HAT2 | 370,000 compounds, 0.69% hits | inhibition, % at 9.66 µM;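 active = inhibition above a cutoff: mean of compounds within the control limits plus 3 SD of those, cut at about 17% in these data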;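 note: 0% = plate median of compound wells and 100% = probe without SIAE protein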
PRMT1 FP inh: PRMT1 methyltransferase inhibitors, primary screen, biochemical, fluorescence polarization. Protein arginine N-methyltransferase 1 (Homo sapiens), Q99873. recombinant PRMT1, activity-based probe fluorescence polarization. inhibition, % at 2.79 µM. 370,000 compounds, 1.3% hits. AID 652257, 2013;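 active = inhibition above about 21% made by adding two undisclosed values, limit read from the data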
HTRA1 inhibitor: HTRA1 serine protease inhibitors, primary screen, biochemical, fluorescence polarization, HTS | Q92743 | recombinant HTRA1, FP-rhodamine activity-based probe | inhibition, % at 5.96 µM | 340,000 compounds, 0.5% hits; in the data active = inhibition above about 36%;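 note: 0% = enzyme with DMSO and 100% = wells lacking enzyme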
Target sequence (Q92743 whole entry, looked up): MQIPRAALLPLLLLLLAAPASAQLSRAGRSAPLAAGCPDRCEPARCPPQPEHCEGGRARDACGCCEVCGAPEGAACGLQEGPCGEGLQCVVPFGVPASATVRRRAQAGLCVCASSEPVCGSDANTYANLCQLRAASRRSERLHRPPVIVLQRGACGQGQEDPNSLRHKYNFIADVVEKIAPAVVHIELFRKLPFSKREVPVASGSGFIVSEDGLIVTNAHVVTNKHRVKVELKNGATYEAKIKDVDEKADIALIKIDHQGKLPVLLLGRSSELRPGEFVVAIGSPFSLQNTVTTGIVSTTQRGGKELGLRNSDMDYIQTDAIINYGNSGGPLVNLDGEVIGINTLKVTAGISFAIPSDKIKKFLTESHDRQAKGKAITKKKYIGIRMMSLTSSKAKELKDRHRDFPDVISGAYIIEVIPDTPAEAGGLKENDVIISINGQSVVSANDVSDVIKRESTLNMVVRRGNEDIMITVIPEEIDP
TCR CD3 inh: inhibitors of human TCR-CD3 interaction, primary screen, biochemical, fluorescence, TAMRA-labeled TCR probe. inhibition, % at 9.4 µM. T-cell receptor (TCR). 360,000 compounds, 0.37% hits; in the data active = inhibition above about 19%;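 note: recombinant mutant TCR 2C K166C tagged with TAMRA read by polarization; 0% = receptor in buffer alone and 100% = receptor with positive control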
ABHD4 confirm: ABHD4 inhibitors, retest, confirmation, biochemical, fluorescence polarization, mouse. shares compounds with mABHD4 FP. purified mABHD4, FP-Rh probe fluorescence polarization. inhibition, % at 8.92 µM. 1,800 compounds, 55% hits. AID 720658, 2013;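 active = mean inhibition across replicates above the hit cutoff set in the primary screen, cut at about 30% in these data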;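 note: 0% = wild-type ABHD4 with DMSO and 100% = catalytically dead S159A mutant with DMSO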
Numbers without * were called inactive; . = not tested or not shown. Most compounds without a hit are left out; they make up all but 2.9% or so of the library.

SMILES | mABHD4 FP | PAD4 inh | SIAE primary | PRMT1 FP inh | HTRA1 inhibitor | TCR CD3 inh | ABHD4 confirm
CC(C)(C)c1ccc(S(=O)(=O)Nc2noc3ccccc23)cc1 | 30* | 4 | 5 | 3 | -1 | 0 | 16
O=C(CSC1CS(=O)(=O)c2cc([N+](=O)[O-])ccc21)NNC(=O)c1ccccc1 (centres undefined) | 2 | -4 | 3 | 15 | 4 | 6 | .
CCN(CC)c1ccc2cc(-c3nnc(-c4ccccc4)o3)c(=O)oc2c1 | -2 | -3 | 0 | 10 | -6 | -1 | .
COc1ccc2ccccc2c1/C=N/Nc1ccc(Cl)c(C(=O)O)c1 | 37* | 8 | 14 | 2 | 7 | 10 | 52*
O=C(Cc1c[nH]c2ccccc12)Nc1ccc(Nc2cccnc2)c(-c2ccc(Cl)c(Cl)c2)c1 | 22 | . | 10 | 2 | . | 2 | .
NCCN1CCN(S(=O)(=O)c2ccc3c(c2)CCN3C(=O)C2CCC2)CC1 | 5 | . | 3 | 2 | . | . | .
O=C(NNc1nc2ccccc2s1)Nc1ccc(F)cc1 | 38* | -2 | 13 | -2 | 7 | 0 | 1
COc1ccc(N2C(=O)CC(Sc3nc(C)c4c(n3)CCCC4)C2=O)cc1 (centres undefined) | 5 | -7 | 2 | 8 | 4 | -1 | .
CCCCOc1ccc(CSC(=N)N)cc1Cl | 38* | -1 | -3 | 6 | -2 | -8 | 22
CC(=O)Nc1ccc(N/C=C2/CCCC2=O)cc1 | 6 | 4 | -2 | 8 | 15 | -12 | .
COc1ccc(/C=N/NC(=S)Nc2ccccc2[N+](=O)[O-])cc1O | 44* | -1 | -1 | 1 | 16 | 8 | 24
Clc1nssc1=Nc1ccccc1 | . | . | . | . | 2 | . | .
CCOc1cc(-c2cn(S(=O)(=O)c3cccc4nsnc34)nc2N)cc(OCC)c1OCC | 31* | -6 | 4 | 1 | -4 | 0 | 51*
CCN(CC)CCN1C(=O)C(=O)/C(=C(/O)c2c(C)[nH]c(C(=O)OC)c2C)C1c1cccs1 (centres undefined) | 34* | 0 | 8 | 14 | 2 | 9 | -17
O=C1Nc2cc(C(=O)N3CCN(c4ccccc4F)CC3)ccc2NC1CSCc1ccccc1F (centres undefined) | . | -43 | . | . | . | . | .
O=C(O)c1ccc(N/N=C/c2ccc(-c3ccc(Br)cc3)o2)cc1 | 42* | -2 | 3 | 8 | 16 | 4 | 84*
CN(C)c1ccc(N=Nc2ccc(S(=O)(=O)O)cc2)c2ccccc12 | 56* | -12 | 0 | 14 | 26 | -4 | 60*
C=CCN=C1NC(CCc2ccccc2)C(C(=O)OC)=C(C)N1C (centres undefined) | 10 | . | 1 | 1 | . | -3 | .
CC(C)c1ccc(NC(=O)Nc2nc(C(N)C3CCCCC3)cs2)cc1 (centres undefined) | 31* | . | 2 | -1 | . | -9 | 32*
CC(=O)Nc1ccc(Nc2ccc3c4c(cc(=O)n3C)-c3ccccc3C(=O)c24)cc1 | 16 | 3 | 4 | 7 | 21 | 1 | .
CCCC(=O)OC12CCCN(C1)/C(=C/c1ccc(Cl)cc1)C2 (centres undefined) | 2 | . | 5 | -2 | . | . | .
